{
  "source": "ChEMBL document CHEMBL1629583",
  "about": "“Establishment of in vitro susceptibility testing methodologies and comparative activities of piperacillin in combination with the penem {beta}-lactamase inhibitor BLI-489” (2009)",
  "type_in_all_cases": "functional",
  "key": {"[1]": {"tested_on": "Enterococcus faecalis", "test": "Antimicrobial activity against Enterococcus faecalis clinical isolate after 18 to 22 hrs by broth microdilution method in presence of beta-lactamase inhibitor Tazobactam", "summary_of_the_method": "(§1)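 CLSI broth microdilution in Mueller-Hinton II broth. Antibiotic in serial dilution with the β-lactamase inhibitor held at a constant 4 μg/ml. Inoculum 10^5 CFU/ml. Incubated 18 to 22 h at 35°C in ambient air.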"}, "[2]": {"tested_on": "Enterococcus durans", "test": "Antimicrobial activity against Enterococcus durans clinical isolate after 18 to 22 hrs by broth microdilution method in presence of beta-lactamase inhibitor Tazobactam", "summary_of_the_method": "(§2)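 Piperacillin-tazobactam was tested on recent clinical isolates by CLSI broth microdilution in Mueller-Hinton II broth, with tazobactam at constant 4 μg/ml. Wells held 10^5 CFU/ml and were incubated 18 to 22 h at 35°C in ambient air. MIC was the lowest concentration with no growth visible to the unaided eye.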"}, "[3]": {"tested_on": "Providencia rettgeri", "test": "Antimicrobial activity against Providencia rettgeri clinical isolate after 18 to 22 hrs by broth microdilution method in presence of beta-lactamase inhibitor BLI-489", "summary_of_the_method": "(§3)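 CLSI broth microdilution in Mueller-Hinton II broth. Serial dilutions of piperacillin were tested with BLI-489 held at a constant 4 μg/ml. Inoculum was 10^5 CFU/ml. Plates were incubated 18 to 22 h at 35°C in ambient air. MIC was the lowest concentration giving complete growth inhibition by unaided eye.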"}, "[4]": {"tested_on": "Peptostreptococcus anaerobius", "test": "Antimicrobial activity against Peptostreptococcus anaerobius clinical isolate after 18 to 22 hrs by broth microdilution method"}, "[5]": {"tested_on": "Bacteroides thetaiotaomicron", "test": "Antimicrobial activity against Bacteroides thetaiotaomicron clinical isolate after 18 to 22 hrs by broth microdilution method in presence of beta-lactamase inhibitor BLI-489"}, "[6]": {"tested_on": "Serratia marcescens", "test": "Antimicrobial activity against Serratia marcescens clinical isolate after 18 to 22 hrs by broth microdilution method in presence of beta-lactamase inhibitor BLI-489", "summary_of_the_method": "as §3"}, "[7]": {"tested_on": "Providencia stuartii", "test": "Antimicrobial activity against Providencia stuartii clinical isolate after 18 to 22 hrs by broth microdilution method in presence of beta-lactamase inhibitor BLI-489", "summary_of_the_method": "as §3"}, "[8]": {"tested_on": "Acinetobacter calcoaceticus", "test": "Antimicrobial activity against Acinetobacter calcoaceticus clinical isolate after 18 to 22 hrs by broth microdilution method in presence of beta-lactamase inhibitor Tazobactam", "summary_of_the_method": "as §2"}, "[9]": {"tested_on": "Acinetobacter baumannii", "test": "Antimicrobial activity against Acinetobacter baumannii clinical isolate after 18 to 22 hrs by broth microdilution method in presence of beta-lactamase inhibitor BLI-489", "summary_of_the_method": "(§4)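 CLSI broth microdilution in Mueller-Hinton II broth. Piperacillin serial dilutions were combined with BLI-489 held constant at 4 μg/ml. Inoculum was 10^5 CFU/ml. Plates were incubated 18 to 22 h at 35°C in ambient air. MIC was the lowest concentration completely inhibiting growth seen by the unaided eye. Piperacillin-tazobactam interpretive criteria were applied.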"}, "[10]": {"tested_on": "Serratia marcescens", "test": "Antimicrobial activity against AmpC beta-lactamase-producing Serratia marcescens clinical isolate after 18 to 22 hrs by broth microdilution method in presence of beta-lactamase inhibitor BLI-489", "summary_of_the_method": "as §4"}, "[11]": {"tested_on": "Citrobacter freundii", "test": "Antimicrobial activity against Citrobacter freundii clinical isolate after 18 to 22 hrs by broth microdilution method in presence of beta-lactamase inhibitor Tazobactam", "summary_of_the_method": "as §2"}, "[12]": {"tested_on": "Klebsiella pneumoniae", "test": "Antimicrobial activity against class A extended spectrum beta-lactamase- and class D OXA- producing Klebsiella pneumoniae clinical isolate after 18 to 22 hrs by broth microdilution method in presence of beta-lactamase inhibitor Tazobactam", "summary_of_the_method": "(§5)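 Piperacillin-tazobactam was tested by CLSI broth microdilution in Mueller-Hinton II broth against clinical isolates. Inoculum was 10^5 CFU/ml, with 18 to 22 h incubation at 35°C in ambient air. MIC was read as the lowest concentration completely inhibiting visible growth.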"}, "[13]": {"tested_on": "Stenotrophomonas maltophilia", "test": "Antimicrobial activity against Stenotrophomonas maltophilia clinical isolate after 18 to 22 hrs by broth microdilution method in presence of beta-lactamase inhibitor BLI-489", "summary_of_the_method": "as §3"}, "[14]": {"tested_on": "Staphylococcus epidermidis", "test": "Antimicrobial activity against methicillin-resistant Staphylococcus epidermidis clinical isolate after 18 to 22 hrs by broth microdilution method in presence of beta-lactamase inhibitor Tazobactam", "summary_of_the_method": "as §1"}, "[15]": {"tested_on": "Haemophilus influenzae", "test": "Antimicrobial activity against beta-lactamase-producing Haemophilus influenzae clinical isolate after 18 to 22 hrs by broth microdilution method in presence of beta-lactamase inhibitor Tazobactam", "summary_of_the_method": "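[…] was used for CLSI broth microdilution with piperacillin-tazobactam. Inoculum was 10^5 CFU/ml, incubated 18 to 22 h at 35°C in ambient air. MIC was the lowest concentration with no growth visible to the unaided eye.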"}, "[16]": {"tested_on": "Enterococcus faecalis", "test": "Antimicrobial activity against Enterococcus faecalis clinical isolate after 18 to 22 hrs by broth microdilution method in presence of beta-lactamase inhibitor BLI-489", "summary_of_the_method": "as §4"}, "[17]": {"tested_on": "Acinetobacter lwoffii", "test": "Antimicrobial activity against Acinetobacter lwoffii clinical isolate after 18 to 22 hrs by broth microdilution method in presence of beta-lactamase inhibitor Tazobactam", "summary_of_the_method": "as §2"}, "[18]": {"tested_on": "Klebsiella pneumoniae", "test": "Antimicrobial activity against class A extended spectrum beta-lactamase- producing Klebsiella pneumoniae clinical isolate after 18 to 22 hrs by broth microdilution method in presence of beta-lactamase inhibitor Tazobactam", "summary_of_the_method": "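CLSI broth microdilution of piperacillin-tazobactam in Mueller-Hinton II broth with serial dilutions. Inoculum was 10^5 CFU/ml. Incubation was 18 to 22 h at 35°C in ambient air. MIC was read as the lowest concentration giving complete inhibition of growth visible to the unaided eye.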"}, "[19]": {"tested_on": "Klebsiella pneumoniae", "test": "Antimicrobial activity against Klebsiella pneumoniae clinical isolate after 18 to 22 hrs by broth microdilution method in presence of beta-lactamase inhibitor Tazobactam", "summary_of_the_method": "as §5"}, "[20]": {"tested_on": "Enterobacter cloacae", "test": "Antimicrobial activity against Enterobacter cloacae clinical isolate after 18 to 22 hrs by broth microdilution method in presence of beta-lactamase inhibitor BLI-489", "summary_of_the_method": "as §4"}, "[21]": {"tested_on": "Enterococcus faecalis", "test": "Antimicrobial activity against vancomycin-resistant Enterococcus faecalis clinical isolate after 18 to 22 hrs by broth microdilution method in presence of beta-lactamase inhibitor BLI-489", "summary_of_the_method": "as §1"}, "[22]": {"tested_on": "Clostridium perfringens", "test": "Antimicrobial activity against Clostridium perfringens clinical isolate after 18 to 22 hrs by broth microdilution method"}, "[23]": {"tested_on": "Peptostreptococcus anaerobius", "test": "Antimicrobial activity against Peptostreptococcus anaerobius clinical isolate after 18 to 22 hrs by broth microdilution method in presence of beta-lactamase inhibitor Tazobactam"}, "[24]": {"tested_on": "Bacteroides fragilis", "test": "Antimicrobial activity against Bacteroides fragilis clinical isolate after 18 to 22 hrs by broth microdilution method in presence of beta-lactamase inhibitor Tazobactam"}},
  "data": [
    {"smiles": "CCN1CCN(C(=O)N[C@@H](C(=O)N[C@@H]2C(=O)N3[C@@H]2SC(C)(C)[C@@H]3C(=O)O)c2ccccc2)C(=O)C1=O", "note": "[PIPERACILLIN]", "values": [
      {"measurement": "MIC", "setting": "[1]", "result": 2, "unit": "µg/mL"},
      {"measurement": "MIC50", "setting": "[1]", "result": 2, "unit": "µg/mL"},
      {"measurement": "MIC90", "setting": "[1]", "result": 4, "unit": "µg/mL"},
      {"measurement": "MIC50", "setting": "[2]", "result": 4, "unit": "µg/mL"},
      {"measurement": "MIC90", "setting": "[2]", "result": 16, "unit": "µg/mL"},
      {"measurement": "MIC50", "setting": "[3]", "result": 1, "unit": "µg/mL"},
      {"measurement": "MIC90", "setting": "[3]", "result": 8, "unit": "µg/mL"},
      {"measurement": "MIC50", "setting": "[4]", "result": 0.06, "unit": "µg/mL"},
      {"measurement": "MIC90", "setting": "[4]", "result": 0.06, "unit": "µg/mL"},
      {"measurement": "MIC50", "setting": "[5]", "result": 16, "unit": "µg/mL"},
      {"measurement": "MIC90", "setting": "[5]", "result": 16, "unit": "µg/mL"},
      {"measurement": "MIC50", "setting": "[6]", "result": 1, "unit": "µg/mL"},
      {"measurement": "MIC90", "setting": "[6]", "result": 4, "unit": "µg/mL"},
      {"measurement": "MIC50", "setting": "[7]", "result": 1, "unit": "µg/mL"},
      {"measurement": "MIC90", "setting": "[7]", "result": 8, "unit": "µg/mL"},
      {"measurement": "MIC50", "setting": "[8]", "result": "> 128", "unit": "µg/mL"},
      {"measurement": "MIC90", "setting": "[8]", "result": "> 128", "unit": "µg/mL"},
      {"measurement": "MIC50", "setting": "[9]", "result": "> 128", "unit": "µg/mL"},
      {"measurement": "MIC90", "setting": "[9]", "result": "> 128", "unit": "µg/mL"},
      {"measurement": "MIC50", "setting": "[10]", "result": 2, "unit": "µg/mL"},
      {"measurement": "MIC90", "setting": "[10]", "result": 8, "unit": "µg/mL"},
      {"measurement": "MIC50", "setting": "[11]", "result": 64, "unit": "µg/mL"},
      {"measurement": "MIC90", "setting": "[11]", "result": 128, "unit": "µg/mL"},
      {"measurement": "MIC50", "setting": "[12]", "result": 16, "unit": "µg/mL"},
      {"measurement": "MIC90", "setting": "[12]", "result": "> 128", "unit": "µg/mL"},
      {"measurement": "MIC50", "setting": "[13]", "result": "> 128", "unit": "µg/mL"},
      {"measurement": "MIC90", "setting": "[13]", "result": "> 128", "unit": "µg/mL"},
      {"measurement": "MIC50", "setting": "[14]", "result": 1, "unit": "µg/mL"},
      {"measurement": "MIC90", "setting": "[14]", "result": 8, "unit": "µg/mL"},
      {"measurement": "MIC50", "setting": "[15]", "result": 0.008, "unit": "µg/mL"},
      {"measurement": "MIC90", "setting": "[15]", "result": 0.03, "unit": "µg/mL"},
      {"measurement": "MIC50", "setting": "[16]", "result": 2, "unit": "µg/mL"},
      {"measurement": "MIC90", "setting": "[16]", "result": 4, "unit": "µg/mL"},
      {"measurement": "MIC50", "setting": "[17]", "result": "≤ 0.12", "unit": "µg/mL"},
      {"measurement": "MIC90", "setting": "[17]", "result": 32, "unit": "µg/mL"},
      {"measurement": "MIC50", "setting": "[18]", "result": 32, "unit": "µg/mL"},
      {"measurement": "MIC90", "setting": "[18]", "result": "> 128", "unit": "µg/mL"},
      {"measurement": "MIC50", "setting": "[19]", "result": 2, "unit": "µg/mL"},
      {"measurement": "MIC90", "setting": "[19]", "result": 16, "unit": "µg/mL"},
      {"measurement": "MIC50", "setting": "[20]", "result": 2, "unit": "µg/mL"},
      {"measurement": "MIC90", "setting": "[20]", "result": 16, "unit": "µg/mL"},
      {"measurement": "MIC", "setting": "[21]", "result": 2, "unit": "µg/mL"},
      {"measurement": "MIC50", "setting": "[21]", "result": 2, "unit": "µg/mL"},
      {"measurement": "MIC90", "setting": "[21]", "result": 64, "unit": "µg/mL"},
      {"measurement": "MIC50", "setting": "[22]", "result": 0.06, "unit": "µg/mL"},
      {"measurement": "MIC90", "setting": "[22]", "result": 0.25, "unit": "µg/mL"},
      {"measurement": "MIC", "setting": "[23]", "result": "≤ 0.015", "unit": "µg/mL"},
      {"measurement": "MIC50", "setting": "[23]", "result": "≤ 0.015", "unit": "µg/mL"},
      {"measurement": "MIC90", "setting": "[23]", "result": "≤ 0.015", "unit": "µg/mL"},
      {"measurement": "MIC50", "setting": "[24]", "result": 0.06, "unit": "µg/mL"},
      {"measurement": "MIC90", "setting": "[24]", "result": 0.25, "unit": "µg/mL"}
    ]}
  ]
}
